Measured values taken from ChEMBL document CHEMBL4177657, “Structure-activity relationships of 2-substituted phenyl-N-phenyl-2-oxoacetohydrazonoyl cyanides as novel antagonists of exchange proteins directly activated by cAMP (EPACs)” (Bioorg Med Chem Lett, 2017).
pIC50: −log10 of the molar value.

What was measured:
[1] = target: Rap guanine nucleotide exchange factor 4 (Homo sapiens, UniProt Q8WZA2); assay: Antagonist activity at recombinant full length EPAC2 (unknown origin) assessed as inhibition of cAMP-mediated Rap1b-BODIPY GDP nucleotide exchange activity
Outline: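 Guanine nucleotide exchange on Rap1b loaded with bGDP, catalysed by EPAC2 in the presence of 20 μM cAMP and run across a compound dose range. Relative GEF activity is expressed as the normalized reaction rate constant.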

[2] = target: T1, Rap guanine nucleotide exchange factor 3 (Homo sapiens, UniProt O95398); assay: (§1) Antagonist activity at recombinant full length EPAC1 (unknown origin) assessed as inhibition of cAMP-mediated Rap1b-BODIPY GDP nucleotide exchange activity
T1 sequence (O95398 whole entry): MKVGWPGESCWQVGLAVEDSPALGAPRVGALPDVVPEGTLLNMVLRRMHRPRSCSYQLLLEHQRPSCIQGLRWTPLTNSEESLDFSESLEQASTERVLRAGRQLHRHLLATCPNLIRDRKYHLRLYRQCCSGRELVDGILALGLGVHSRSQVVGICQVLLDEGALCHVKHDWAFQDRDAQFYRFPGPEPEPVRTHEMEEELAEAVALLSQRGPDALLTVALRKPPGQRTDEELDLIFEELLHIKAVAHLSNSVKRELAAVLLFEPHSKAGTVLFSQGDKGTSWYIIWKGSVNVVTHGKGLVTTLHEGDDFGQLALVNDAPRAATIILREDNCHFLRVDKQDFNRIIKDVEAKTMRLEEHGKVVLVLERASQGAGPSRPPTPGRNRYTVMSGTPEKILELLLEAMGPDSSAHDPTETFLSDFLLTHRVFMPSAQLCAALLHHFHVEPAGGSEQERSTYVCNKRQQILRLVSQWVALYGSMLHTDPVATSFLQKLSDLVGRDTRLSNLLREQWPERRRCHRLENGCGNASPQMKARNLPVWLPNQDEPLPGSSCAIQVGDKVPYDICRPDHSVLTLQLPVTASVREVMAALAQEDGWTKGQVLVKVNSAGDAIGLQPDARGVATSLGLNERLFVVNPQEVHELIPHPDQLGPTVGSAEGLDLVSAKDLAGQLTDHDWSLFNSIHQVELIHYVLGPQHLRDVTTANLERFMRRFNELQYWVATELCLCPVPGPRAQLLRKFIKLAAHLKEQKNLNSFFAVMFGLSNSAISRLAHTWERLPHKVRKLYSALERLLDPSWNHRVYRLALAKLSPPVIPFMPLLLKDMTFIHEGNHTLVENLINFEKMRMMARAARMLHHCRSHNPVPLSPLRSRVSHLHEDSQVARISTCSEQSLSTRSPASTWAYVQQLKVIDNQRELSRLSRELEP
Outline: (§2)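 Guanine nucleotide exchange on Rap1b loaded with BODIPY-GDP (Rap1b-bGDP), catalysed by EPAC1 in the presence of 20 μM cAMP. Inhibitor is tested over a dose range. GEF activity is expressed as a normalized reaction rate constant, and IC50 is taken from the dose-response curves. Values are mean ± SE, n = 3.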

[3] = target: T2, Rap guanine nucleotide exchange factor 3 (Homo sapiens) (UniProt O95398); assay: as §1; outline: as §2
T2 sequence (whole entry): T1 sequence (O95398 whole entry)

| Structure (SMILES) | pIC50 [1] | inhibition [1] | pIC50 [2] | inhibition [3] |
| --- | --- | --- | --- | --- |
| CC(C)(C)c1cc(C(=O)/C(C#N)=N/Nc2cccc(Cl)c2)no1 | 5.05 to 5.36 | Dose-dependent effect | 4.97 to 5.04 | Dose-dependent effect |
| C[C@@H]1CCc2c(cc(Br)c(F)c2Br)N1C=O | 4.77 |  | 5.26 |  |
